A short description of data set [1]: Tmax in healthy human at 500 mg, po twice daily coadministered with ritonavir 200 mg, po twice daily for 21 days with additional single dose of 551 mg, po on day 7. To be noted: in vivo. The data set is classed as ADME, organism-based. In outline:
(§1)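 Healthy male nonsmoking volunteers (9 completed) on TPV 500 mg + RTV 200 mg orally twice daily. On day 7, after a light snack 60 min earlier, they took 500 mg [14C]TPV (90 µCi) + 200 mg RTV and fasted 4 h; unlabelled dosing then resumed to day 20. Samples were stored at about –20°C until analysis.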

Data set [2] in a line: Cmax in healthy human at 500 mg, po twice daily coadministered with ritonavir 200 mg, po twice daily for 21 days with additional single dose of 551 mg, po on day 7. In kind it is ADME, organism-based. Conditions: in vivo. Set-up: dose 500 mg, route oral. In outline: as §1
Data set [3] is described as follows: Drug level in healthy human at 500 mg, po twice daily coadministered with ritonavir 200 mg, po twice daily for 21 days with additional single dose of 551 mg, po on day 7 measured 12 hrs postdose. In kind it is ADME, organism-based. To be noted: plasma. In outline: as §1
A short description of data set [4]: AUC (0 to 12 hrs) in healthy human at 500 mg, po twice daily coadministered with ritonavir 200 mg, po twice daily for 21 days with additional single dose of 551 mg, po on day 7. In kind it is ADME, organism-based. To be noted: plasma. The arrangement: dose 500 mg, time < 12 hr, route oral. In outline: as §1
Data set [5] is described as follows: Half life in healthy human at 500 mg, po twice daily coadministered with ritonavir 200 mg, po twice daily for 21 days with additional single dose of 551 mg, po on day 7. The data set is classed as ADME, organism-based. To be noted: in vivo. Put shortly:
as §1

A short description of data set [6]: Clearance life in healthy human at 500 mg, po twice daily coadministered with ritonavir 200 mg, po twice daily for 21 days with additional single dose of 551 mg, po on day 7. The data set is classed as ADME, organism-based. Conditions: in vivo. In outline:
as §1

Data set [7] deals with Homo sapiens. Put plainly: Volume of distribution in healthy human at 500 mg, po twice daily coadministered with ritonavir 200 mg, po twice daily for 21 days with additional single dose of 551 mg, po on day 7. The data set is classed as ADME, organism-based. To be noted: in vivo, 504 h. In outline: as §1
Data set [8] relates to Homo sapiens. Description: Toxicity in healthy human at 500 mg, po twice daily coadministered with ritonavir 200 mg, po twice daily for 21 days with additional single dose of 551 mg, po on day 7. The data set is classed as organism-based. To be noted: in vivo, 504 h.
The test system of data set [9] is Homo sapiens. Description: Volume of distribution ( 0 to infinity) in healthy human blood at 500 mg, po twice daily coadministered with ritonavir 200 mg, po twice daily for 21 days with additional single dose of 551 mg, po on day 7. To be noted: in vivo, 504 h. The data set is classed as ADME, organism-based. In outline: as §1
In data set [10] the test system is Homo sapiens. Put plainly: Tlast ( 0 to infinity) in healthy human plasma at 500 mg, po twice daily coadministered with ritonavir 200 mg, po twice daily for 21 days with additional single dose of 551 mg, po on day 7. In kind it is ADME, organism-based. Conditions: in vivo, 504 h. In outline: as §1
Data set [11] concerns Homo sapiens. Description: Volume of distribution ( 0 to infinity) in healthy human plasma at 500 mg, po twice daily coadministered with ritonavir 200 mg, po twice daily for 21 days with additional single dose of 551 mg, po on day 7. The data set is classed as ADME, organism-based. To be noted: in vivo, 504 h. Put shortly: as §1
Data set [12] is described as follows: Biodistribution in healthy human assessed as radioactive drug dose recovery in urine at 500 mg, po twice daily coadministered with ritonavir 200 mg, po twice daily for 21 days with additional single dose of 551 mg, po on day 7. In kind it is ADME, organism-based. Conditions: in vivo, 504 h.
Data set [13] in a line: Biodistribution in healthy human assessed as radioactive drug dose recovery in feces at 500 mg, po twice daily coadministered with ritonavir 200 mg, po twice daily for 21 days with additional single dose of 551 mg, po on day 7. In kind it is ADME, organism-based. Conditions: in vivo, 504 h. In outline:
as §1

For data set [14], the system named is Homo sapiens. Description: Biodistribution in healthy human assessed as radioactive drug dose recovery at 500 mg, po twice daily coadministered with ritonavir 200 mg, po twice daily for 21 days with additional single dose of 551 mg, po on day 7. Conditions: in vivo, 504 h. In kind it is ADME, organism-based. In outline: as §1
Data set [15] deals with Plasma. Put plainly: Biodistribution in healthy human plasma assessed as Tipranavir hydroxyl metabolite H-1 level at 500 mg, po twice daily coadministered with ritonavir 200 mg, po twice daily for 21 days with additional single dose of 551 mg, po on day 7 measured 3 hrs postdose. The data set is classed as ADME, organism-based. Conditions: in vivo. Put shortly: as §1
For data set [16], the system named is Plasma. Put plainly: Biodistribution in healthy human plasma assessed as Tipranavir glucuronidation conjugate H-3 level at 500 mg, po twice daily coadministered with ritonavir 200 mg, po twice daily for 21 days with additional single dose of 551 mg, po on day 7 measured 3 hrs postdose. To be noted: in vivo. In kind it is ADME, organism-based. In outline:
as §1

Data set [17] can be described thus: Biodistribution in healthy human urine assessed as Tipranavir hydroxyl metabolite H-1 level at 500 mg, po twice daily coadministered with ritonavir 200 mg, po twice daily for 21 days with additional single dose of 551 mg, po on day 7. In kind it is ADME, organism-based. To be noted: in vivo, 504 h. Put shortly: as §1
The test system of data set [18] is Homo sapiens. Put plainly: Volume of distribution ( 0 to 12 hrs) in healthy human blood at 500 mg, po twice daily coadministered with ritonavir 200 mg, po twice daily for 21 days with additional single dose of 551 mg, po on day 7. Conditions: in vivo. In kind it is ADME, organism-based. In outline: as §1
In data set [19] the test system is Homo sapiens. Put plainly: Cmax ( 0 to 12 hrs) in healthy human plasma at 500 mg, po twice daily coadministered with ritonavir 200 mg, po twice daily for 21 days with additional single dose of 551 mg, po on day 7. In kind it is ADME, organism-based. The arrangement: dose 500 mg, route oral. Conditions: in vivo. Put shortly: as §1
Data set [20] has as its system Homo sapiens. Put plainly: Volume of distribution ( 0 to 12 hrs) in healthy human plasma at 500 mg, po twice daily coadministered with ritonavir 200 mg, po twice daily for 21 days with additional single dose of 551 mg, po on day 7. The data set is classed as ADME, organism-based. To be noted: in vivo. In outline: as §1
The test system of data set [21] is Homo sapiens. Description: Tlast ( 0 to infinity) in healthy human blood at 500 mg, po twice daily coadministered with ritonavir 200 mg, po twice daily for 21 days with additional single dose of 551 mg, po on day 7. The data set is classed as ADME, organism-based. To be noted: in vivo, 504 h. In outline:
as §1

Data set [22] in a line: Biodistribution in healthy human urine assessed as Tipranavir glucuronidation conjugate H-3 level at 500 mg, po twice daily coadministered with ritonavir 200 mg, po twice daily for 21 days with additional single dose of 551 mg, po on day 7. In kind it is ADME, organism-based. To be noted: in vivo, 504 h. In outline:
as §1

Data set [23] can be described thus: Biodistribution in healthy human urine at 500 mg, po twice daily coadministered with ritonavir 200 mg, po twice daily for 21 days with additional single dose of 551 mg, po on day 7. Conditions: in vivo, 504 h. The data set is classed as ADME, organism-based. In outline: as §1
The nature of data set [24]: Biodistribution in healthy human feces assessed as Tipranavir hydroxyl metabolite H-1 level at 500 mg, po twice daily coadministered with ritonavir 200 mg, po twice daily for 21 days with additional single dose of 551 mg, po on day 7. The data set is classed as ADME, organism-based. Conditions: in vivo, 504 h. Put shortly:
as §1

Data set [25] in a line: Biodistribution in healthy human feces assessed as Tipranavir oxidation metabolite H-2 level at 500 mg, po twice daily coadministered with ritonavir 200 mg, po twice daily for 21 days with additional single dose of 551 mg, po on day 7. In kind it is ADME, organism-based. To be noted: in vivo, 504 h. Put shortly: as §1
Data set [26] can be described thus: Biodistribution in healthy human excreta assessed as Tipranavir hydroxyl metabolite H-1 level at 500 mg, po twice daily coadministered with ritonavir 200 mg, po twice daily for 21 days with additional single dose of 551 mg, po on day 7. The data set is classed as ADME, organism-based. To be noted: in vivo, 504 h. In outline:
as §1

Data set [27] is described as follows: Biodistribution in healthy human excreta assessed as Tipranavir oxidation metabolite H-2 level at 500 mg, po twice daily coadministered with ritonavir 200 mg, po twice daily for 21 days with additional single dose of 551 mg, po on day 7. To be noted: in vivo, 504 h. In kind it is ADME, organism-based. Put shortly:
as §1

The nature of data set [28]: Biodistribution in healthy human sexcreta assessed as Tipranavir glucuronidation conjugate H-3 level at 500 mg, po twice daily coadministered with ritonavir 200 mg, po twice daily for 21 days with additional single dose of 551 mg, po on day 7. The data set is classed as ADME, organism-based, Excreta. To be noted: in vivo, 504 h. In outline:
as §1

The nature of data set [29]: Biodistribution in healthy human excreta at 500 mg, po twice daily coadministered with ritonavir 200 mg, po twice daily for 21 days with additional single dose of 551 mg, po on day 7. The data set is classed as ADME, organism-based. Conditions: in vivo, 504 h. Put shortly:
as §1

The structures appear in SMILES notation. Where only a bound is given, the exact number is not on record here.

This is an account of results in ChEMBL document CHEMBL1157361, “Steady-state disposition of the nonpeptidic protease inhibitor tipranavir when coadministered with ritonavir” (Antimicrob Agents Chemother, 2007).

The term Tmax denotes the time from dosing to the highest level. One may read the Cmax as the highest concentration seen after dosing. The AUC(0-t) is exposure summed from dosing to a finite time, without extrapolation to infinity. Broadly, the half-life is how long it takes for the measured level to halve. Usually CL/F stands for the apparent clearance, not corrected for the fraction that reaches the circulation. As for `CCC[C@@]1(CCc2ccccc2)CC(O)=C([C@H](CC)c2cccc(NS(=O)(=O)c3ccc(C(F)(F)F)cn3)c2)C(=O)O1` [TIPRANAVIR], the Tmax in [1] was 2.9 h. In addition, in [2], the Cmax was 99.4 µM. In [3], the concentration at 12 h was determined as 25.9 µM. The AUC(0-t) at 12 h in data set [4] was 657 µM·h. The half-life in data set [5] was 4.6 h. In addition, in data set [6], the CL/F was 24.5 mL/min. Also, in the data set with Homo sapiens [7], the Vd amounted to 9.6 L. In addition, the Activity result with Homo sapiens [8] is reported as “Non-toxic”.

Take `CCC[C@@]1(CCc2ccccc2)CC(O)=C([14C@H](CC)c2cccc(NS(=O)(=O)c3ccc(C(F)(F)F)cn3)c2)C(=O)O1`: the Vd in the data set with Homo sapiens [9] is 44.23 L; in the data set on Homo sapiens [11], 32.47 L; in the data set on Homo sapiens [18] it was 15.68 L; in the data set on Homo sapiens [20] it was 8.32 L. Also, the Tlast with Homo sapiens [10] came out at 90.67 h; in the data set on Homo sapiens [21], 64 h. In addition, the Drug uptake in [12] was 4.59%; in data set [13], 70.4%; with Homo sapiens [14] it was 75.3%; with Plasma [15] it was 0.1 µg/mL; in the data set on Plasma [16], 0.05 µg/mL; in data set [17], under 0.1 %ID. Further, the Drug uptake in [22] was 0.5 %ID; in [23] it was under 0.1 %ID; in data set [24], 3.2 %ID; in data set [25], 0.4 %ID; in [26] it was 3.2 %ID; in [27], 0.4 %ID. Besides, the Drug uptake is reported as 0.5 %ID in data set [28] and 53.5 %ID in data set [29]. For the same compound, the Cmax in the data set with Homo sapiens [19] worked out at 90.5 µM.
